Measured values: ChEMBL document CHEMBL1765045, “Fine-tuning the selectivity of aldosterone synthase inhibitors: structure-activity and structure-selectivity insights from studies of heteroaryl substituted 1,2,5,6-tetrahydropyrrolo[3,2,1-ij]quinolin-4-one derivatives” (J Med Chem, 2011)

Assays:
[1] = target: T1, Cytochrome P450 11B2, mitochondrial (Homo sapiens, UniProt P19099); test: Inhibition of human CYP11B2 expressed in hamster V79 MZh cells assessed as conversion of [4-14C]-11-deoxycorticosterone substrate at 500 nM by HPTLC assay; format: cell-based; settings: V79MZh
T1 sequence (P19099 whole entry): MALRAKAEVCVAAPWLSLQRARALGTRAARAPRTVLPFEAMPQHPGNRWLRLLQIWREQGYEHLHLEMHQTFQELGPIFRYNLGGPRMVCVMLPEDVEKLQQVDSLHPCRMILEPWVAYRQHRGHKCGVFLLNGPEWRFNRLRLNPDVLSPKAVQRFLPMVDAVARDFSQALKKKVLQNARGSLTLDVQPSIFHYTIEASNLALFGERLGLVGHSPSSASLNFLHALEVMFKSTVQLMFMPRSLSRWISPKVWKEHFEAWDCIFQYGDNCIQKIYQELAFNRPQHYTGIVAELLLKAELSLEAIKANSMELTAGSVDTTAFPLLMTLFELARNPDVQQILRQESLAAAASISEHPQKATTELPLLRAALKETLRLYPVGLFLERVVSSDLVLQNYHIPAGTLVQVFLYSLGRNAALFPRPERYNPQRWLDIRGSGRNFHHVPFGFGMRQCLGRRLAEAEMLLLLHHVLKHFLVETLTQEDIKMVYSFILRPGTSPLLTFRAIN
Summary of the method: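 V79 MZh cells expressing human CYP11B2 given [4-14C]-11-deoxycorticosterone, 100 nM, with inhibitor at a single 500 nM concentration. Ethyl acetate extraction, then HPTLC/phosphoimager readout of conversion. Percent inhibition is the mean of at least three experiments.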

CYP17 = target: T2, CYP17 (Homo sapiens, UniProt P05093); test: Inhibition of human CYP17 expressed in Escherichia coli using progesterone substrate at 2 uM; settings: recombinant human CYP17 expressed in Escherichia coli, probe progesterone
T2 sequence (P05093 whole entry): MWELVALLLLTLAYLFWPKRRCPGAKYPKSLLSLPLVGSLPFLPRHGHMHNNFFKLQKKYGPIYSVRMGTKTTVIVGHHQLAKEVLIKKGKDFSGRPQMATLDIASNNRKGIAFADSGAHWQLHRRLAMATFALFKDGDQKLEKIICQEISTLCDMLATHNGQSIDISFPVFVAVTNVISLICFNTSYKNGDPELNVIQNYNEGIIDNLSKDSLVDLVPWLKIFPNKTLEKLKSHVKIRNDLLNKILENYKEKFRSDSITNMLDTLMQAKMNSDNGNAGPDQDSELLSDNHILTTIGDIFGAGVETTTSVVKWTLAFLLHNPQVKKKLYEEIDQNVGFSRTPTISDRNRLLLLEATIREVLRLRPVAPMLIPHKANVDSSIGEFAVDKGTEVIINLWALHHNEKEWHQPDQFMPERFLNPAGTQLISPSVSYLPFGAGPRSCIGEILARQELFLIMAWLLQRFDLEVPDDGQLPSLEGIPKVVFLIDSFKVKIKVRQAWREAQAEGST
Summary of the method: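 50000g sediment of E. coli homogenate recombinantly expressing human CYP17. Progesterone substrate at 25 μM, inhibitor tested at 2 μM.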

[2] = target: T3, Cytochrome P450 11B1, mitochondrial (Homo sapiens, UniProt P15538); test: Inhibition of human CYP11B1 expressed in hamster V79 MZh cells assessed as conversion of [4-14C]-11-deoxycorticosterone substrate by HPTLC assay; format: cell-based
T3 sequence (P15538 whole entry): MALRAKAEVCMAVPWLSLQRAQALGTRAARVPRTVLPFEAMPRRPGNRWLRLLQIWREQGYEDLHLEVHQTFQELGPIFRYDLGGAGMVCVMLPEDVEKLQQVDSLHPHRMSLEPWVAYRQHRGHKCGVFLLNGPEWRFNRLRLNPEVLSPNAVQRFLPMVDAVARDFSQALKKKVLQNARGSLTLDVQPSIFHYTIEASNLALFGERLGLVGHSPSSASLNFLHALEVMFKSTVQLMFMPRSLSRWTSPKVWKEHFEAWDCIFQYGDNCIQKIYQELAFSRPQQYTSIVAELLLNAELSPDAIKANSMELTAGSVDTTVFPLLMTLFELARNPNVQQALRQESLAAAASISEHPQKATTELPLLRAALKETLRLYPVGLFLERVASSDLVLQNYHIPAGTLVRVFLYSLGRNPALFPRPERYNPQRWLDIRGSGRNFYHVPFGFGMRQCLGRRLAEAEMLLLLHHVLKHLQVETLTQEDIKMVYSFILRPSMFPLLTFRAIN
Summary of the method: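 V79 MZh hamster fibroblasts stably expressing human CYP11B1 or CYP11B2 incubated with [4-14C]-11-deoxycorticosterone, 100 nM, plus inhibitor at ≥3 concentrations. Reaction stopped with ethyl acetate, steroids extracted into the organic phase, and substrate conversion quantified by HPTLC with phosphoimaging. IC50 is the mean of at least three experiments.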

[3] = target: T1, Cytochrome P450 11B2, mitochondrial; test: Inhibition of human CYP11B2 expressed in hamster V79 MZh cells assessed as conversion of [4-14C]-11-deoxycorticosterone substrate by HPTLC assay; format: cell-based
Summary of the method: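 Hamster V79 MZh fibroblasts expressing human CYP11B2 incubated with [4-14C]-11-deoxycorticosterone (100 nM) and inhibitor at ≥3 concentrations; reaction stopped with ethyl acetate, steroids extracted after shaking and centrifugation (10000g, 2 min). Substrate conversion read by HPTLC with phosphoimaging.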

Homo sapiens = species: Homo sapiens; test: Selectivity ratio of IC50 for human CYP11B1 to IC50 for human CYP11B2
Summary of the method: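 Ratio of IC50 values from V79 MZh cell assays for human CYP11B1 and CYP11B2, IC50 CYP11B1/IC50 CYP11B2. Both assays used [4-14C]-11-deoxycorticosterone, 100 nM, inhibitor at ≥3 concentrations and HPTLC/phosphoimager readout of conversion.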

CYP1A2 [4] = target: T4, CYP1A2 (Homo sapiens, UniProt P05177); test: Inhibition of human CYP1A2 expressed in baculovirus-infected insect microsomes at 1 uM; format: ADME, Microsome
T4 sequence (P05177 whole entry): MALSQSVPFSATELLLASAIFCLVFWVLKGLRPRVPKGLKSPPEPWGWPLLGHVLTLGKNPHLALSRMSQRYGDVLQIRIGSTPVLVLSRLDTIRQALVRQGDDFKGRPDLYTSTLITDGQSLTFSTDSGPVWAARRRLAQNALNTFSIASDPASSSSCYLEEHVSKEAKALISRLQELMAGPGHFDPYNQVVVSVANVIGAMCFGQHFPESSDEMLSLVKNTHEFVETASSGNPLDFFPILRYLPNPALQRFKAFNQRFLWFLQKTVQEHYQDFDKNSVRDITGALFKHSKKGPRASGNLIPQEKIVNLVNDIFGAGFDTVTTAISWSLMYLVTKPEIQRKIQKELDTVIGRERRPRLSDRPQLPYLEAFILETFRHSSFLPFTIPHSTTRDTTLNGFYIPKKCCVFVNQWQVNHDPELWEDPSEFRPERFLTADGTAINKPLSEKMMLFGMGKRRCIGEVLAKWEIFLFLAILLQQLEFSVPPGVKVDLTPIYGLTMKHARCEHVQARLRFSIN
Summary of the method: (§1)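 Recombinant human CYP1A2, 2B6, 2C9, 2C19, 2D6 or 3A4 in baculovirus-infected insect microsomes (Supersomes), run per manufacturer's protocol. Inhibitor at 1 and 10 μM; percent inhibition is the mean of two experiments.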

CYP2C9 [5] = target: T5, CYP2C9 (Homo sapiens, UniProt P11712); test: Inhibition of human CYP2C9 expressed in baculovirus-infected insect microsomes at 10 uM; format: ADME, Microsome; summary of the method: as §1
CYP3A4 [6] = target: T6, CYP3A4 (Homo sapiens, UniProt P08684); test: Inhibition of human CYP3A4 expressed in baculovirus-infected insect microsomes at 10 uM; format: ADME, Microsome; summary of the method: as §1
CYP2C9 [7] = target: T5, CYP2C9; test: Inhibition of human CYP2C9 expressed in baculovirus-infected insect microsomes at 1 uM; format: ADME, Microsome; summary of the method: as §1
CYP1A2 [8] = target: T4, CYP1A2; test: Inhibition of human CYP1A2 expressed in baculovirus-infected insect microsomes at 10 uM; format: ADME, Microsome; summary of the method: as §1
CYP2C19 [9] = target: T7, CYP2C19 (Homo sapiens, UniProt P33261); test: Inhibition of human CYP2C19 expressed in baculovirus-infected insect microsomes at 10 uM; format: ADME, Microsome; summary of the method: as §1
CYP2C19 [10] = target: T7, CYP2C19; test: Inhibition of human CYP2C19 expressed in baculovirus-infected insect microsomes at 1 uM; format: ADME, Microsome; summary of the method: as §1
CYP3A4 [11] = target: T6, CYP3A4; test: Inhibition of human CYP3A4 expressed in baculovirus-infected insect microsomes at 1 uM; format: ADME, Microsome; summary of the method: as §1

T7 sequence (P33261 whole entry): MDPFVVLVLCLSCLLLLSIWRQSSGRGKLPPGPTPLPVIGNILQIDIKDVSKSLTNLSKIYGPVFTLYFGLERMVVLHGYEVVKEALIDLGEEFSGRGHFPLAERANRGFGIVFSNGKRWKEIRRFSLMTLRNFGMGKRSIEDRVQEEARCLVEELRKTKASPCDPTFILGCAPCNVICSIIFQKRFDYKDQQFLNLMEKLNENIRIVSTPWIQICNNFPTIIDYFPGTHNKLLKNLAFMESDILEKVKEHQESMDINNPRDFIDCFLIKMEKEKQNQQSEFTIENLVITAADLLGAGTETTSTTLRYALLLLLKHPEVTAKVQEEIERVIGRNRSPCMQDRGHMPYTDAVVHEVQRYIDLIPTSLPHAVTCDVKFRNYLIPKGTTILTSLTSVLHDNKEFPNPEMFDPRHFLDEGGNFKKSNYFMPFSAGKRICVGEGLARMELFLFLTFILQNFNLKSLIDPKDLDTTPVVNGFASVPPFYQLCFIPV
T5 sequence (P11712 whole entry): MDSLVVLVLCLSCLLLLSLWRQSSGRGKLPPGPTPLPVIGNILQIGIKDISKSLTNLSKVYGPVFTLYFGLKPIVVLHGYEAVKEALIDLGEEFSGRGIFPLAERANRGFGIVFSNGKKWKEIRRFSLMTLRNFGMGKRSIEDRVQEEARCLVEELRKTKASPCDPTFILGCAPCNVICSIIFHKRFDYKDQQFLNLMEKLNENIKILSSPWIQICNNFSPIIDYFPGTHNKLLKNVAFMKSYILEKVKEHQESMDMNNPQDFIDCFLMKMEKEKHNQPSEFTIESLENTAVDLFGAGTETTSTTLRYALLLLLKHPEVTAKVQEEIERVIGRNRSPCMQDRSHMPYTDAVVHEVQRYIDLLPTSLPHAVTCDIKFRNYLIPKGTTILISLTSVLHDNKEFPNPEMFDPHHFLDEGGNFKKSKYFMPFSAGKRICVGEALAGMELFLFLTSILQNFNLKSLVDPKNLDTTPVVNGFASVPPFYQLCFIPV
T6 sequence (P08684 whole entry): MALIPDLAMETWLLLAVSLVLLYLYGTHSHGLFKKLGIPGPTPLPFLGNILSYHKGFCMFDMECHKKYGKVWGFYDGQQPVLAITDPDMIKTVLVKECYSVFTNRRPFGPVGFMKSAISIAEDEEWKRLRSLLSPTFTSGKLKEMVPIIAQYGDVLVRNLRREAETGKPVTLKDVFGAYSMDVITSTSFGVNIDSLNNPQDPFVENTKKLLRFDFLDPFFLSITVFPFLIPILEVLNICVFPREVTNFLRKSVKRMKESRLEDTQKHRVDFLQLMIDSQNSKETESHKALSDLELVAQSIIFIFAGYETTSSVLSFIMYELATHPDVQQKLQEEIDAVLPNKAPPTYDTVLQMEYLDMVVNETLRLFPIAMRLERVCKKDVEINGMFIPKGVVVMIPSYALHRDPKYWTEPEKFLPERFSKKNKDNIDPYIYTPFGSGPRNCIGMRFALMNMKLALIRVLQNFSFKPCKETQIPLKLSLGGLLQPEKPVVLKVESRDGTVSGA

SMILES	inhibition at 0.5 µM [1]	inhibition at 2 µM (CYP17)	IC50 [2]	IC50 [3]	Ratio IC50 (Homo sapiens)	inhibition at 1 µM (CYP1A2 [4])	inhibition at 10 µM (CYP2C9 [5])	inhibition at 10 µM (CYP3A4 [6])	inhibition at 1 µM (CYP2C9 [7])	inhibition at 10 µM (CYP1A2 [8])	inhibition at 10 µM (CYP2C19 [9])	inhibition at 1 µM (CYP2C19 [10])	inhibition at 1 µM (CYP3A4 [11])
O=C1CCc2cc(-c3cncc(-c4ccc(F)c(F)c4)c3)cc3c2N1CC3	89%	< 5%	496 nM	2.3 nM	–	–	–	–	–	–	–	–	–
O=C1CCc2cc(-c3cncc(-c4ccccc4F)c3)cc3c2N1CC3	92%	–	43 nM	0.7 nM	61	–	–	–	–	–	–	–	–
O=C1CCc2cc(-c3cncc(C(F)(F)F)c3)cc3c2N1CC3	96%	–	141 nM	5.9 nM	–	–	–	–	–	–	–	–	–
O=C1CCc2cc(-c3cncc(-c4ccccc4)c3)cc3c2N1CC3	97%	–	58 nM	1.3 nM	45	–	–	–	–	–	–	–	–
CC1(C)CC(=O)N2CCc3cc(-c4cccnc4)cc1c32	48%	–	–	–	–	–	–	–	–	–	–	–	–
CC(C)Oc1cncc(-c2cc3c4c(c2)CCN4C(=O)CC3)c1	96%	–	103 nM	2.2 nM	–	–	–	–	–	–	–	–	–
O=C1CCc2cc(-c3cncc(F)c3)cc3c2N1CC3	97%	< 5%	1290 nM	4.4 nM	–	–	–	–	–	–	–	–	–
O=C1CCc2cc(-c3cncc(-c4ccc(F)cc4)c3)cc3c2N1CC3	96%	–	40 nM	0.9 nM	–	–	–	–	–	–	–	–	–
COc1cncc(-c2cc3c4c(c2)CCC(=O)N4CCC3)c1	95%	< 5%	545 nM	0.9 nM	–	47%	63%	24%	34%	87%	61%	11%	12%
O=C1CCc2cc(-n3ccnc3)cc3c2N1CC3	87%	–	2080 nM	89 nM	–	–	–	–	–	–	–	–	–
O=C1CCc2cc(-c3cncc4ccccc34)cc3c2N1CC3	98%	6%	13 nM	0.2 nM	–	–	–	–	–	–	–	–	–
O=C1CCc2cc(-c3cncc4ccccc34)cc3c2N1CCC3	95%	5%	34 nM	0.2 nM	170	24%	97%	< 5%	73%	63%	96%	67%	< 5%
